SMILES strings stand for the structures.

The subject of one series is Plasmodium falciparum. Put plainly: Antimalarial activity against Plasmodium falciparum 3D7A infected in human RBC after 48 hrs by [3H]-hypoxanthine incorporation assay. It counts as functional.
For another series, the target named is serum albumin (Homo sapiens, UniProt P02768). Put plainly: Binding affinity to human serum albumin by HPLC method. It counts as ADME. Particulars: read-out: PB (converted).
A short description of series [1]: AUC (infinity) in CD1 mouse at 10.36 mg/kg administered via oral gavage by LC-MS/MS method. Type of series: ADME, organism-based. The arrangement: dose 10.36 mg/kg, route oral, time infinity. Particulars: in vivo. The gist of the method: (§1)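 Specific pathogen-free female CD1 (Hsd:ICR) mice, 8 to 10 weeks old. Each compound was given as an intravenous dose and an oral dose at the levels listed. Parameters reported: Vd, clearance, t1/2, Cmax, Tmax, AUC0-t, AUC∞ and %F.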

A short description of series [2]: Half life in CD1 mouse at 0.192 mg/kg, iv as bolus dose by LC-MS/MS method. To be noted: in vivo. Type of series: ADME, organism-based. The gist of the method: as §1
The nature of series [3]: AUC (0 to t) in CD1 mouse at 10.36 mg/kg administered via oral gavage by LC-MS/MS method. Type of series: ADME, organism-based. Particulars: in vivo. In outline: as §1
A short description of series [4]: Clearance in CD1 mouse at 0.192 mg/kg, iv as bolus dose by LC-MS/MS method. Type of series: ADME, organism-based. To be noted: in vivo. In outline:
as §1

The nature of series [5]: Volume of distribution in CD1 mouse at 0.192 mg/kg, iv as bolus dose by LC-MS/MS method. To be noted: in vivo. Type of series: ADME, organism-based. The gist of the method: (§2)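 Specific pathogen-free female CD1 (Hsd:ICR) mice, 8–10 weeks old, housed in the institutional animal facility. Each compound was given intravenously at a low dose and orally at a higher dose. Vd, clearance, t1/2, Cmax, Tmax, AUC0-t, AUC∞ and %F were derived from plasma exposure after each route.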

Series [6] in a line: Oral bioavailability in CD1 mouse at 10.36 mg/kg administered via gavage by LC-MS/MS method. It counts as ADME, organism-based. To be noted: in vivo. In outline: as §1
Series [7] in a line: Tmax in CD1 mouse at 10.36 mg/kg administered via oral gavage by LC-MS/MS method. It counts as ADME, organism-based. Particulars: in vivo. In outline:
as §2

Series [8] is described as follows: Cmax in CD1 mouse at 10.36 mg/kg administered via oral gavage by LC-MS/MS method. It counts as ADME, organism-based. The arrangement: dose 10.36 mg/kg, route oral. Particulars: in vivo. In outline: as §1
Series [9] in a line: Tmax in CD1 mouse at 4.42 mg/kg administered via oral gavage by LC-MS/MS method. Particulars: in vivo. It counts as ADME, organism-based. In outline:
as §2

The next series deals with Plasmodium yoelii. Put plainly: Schizontocidal activity against Plasmodium yoelii infected in CD1 mouse administered via oral gavage as qd for 4 days starting 1 hr post infection by YOYO-1 dye-based flow cytometric method. Type of series: functional. The gist of the method: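 Blood schizontocidal activity was tested in a modified 4-day suppressive test in mice infected with P. yoelii. Four oral doses were given by gavage over four days.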
In general terms: Flow cytometry measures light scatter and fluorescence of single cells or particles in a stream.

Series [10] is described as follows: Oral bioavailability in CD1 mouse at 4.42 mg/kg administered via gavage by LC-MS/MS method. Type of series: ADME, organism-based. To be noted: in vivo. In outline:
as §2

Series [11] is described as follows: AUC (infinity) in CD1 mouse at 4.42 mg/kg administered via oral gavage by LC-MS/MS method. More on the design: dose 4.42 mg/kg, time infinity, route oral. To be noted: in vivo. Type of series: ADME, organism-based. The gist of the method: as §1
A short description of series [12]: AUC (0 to t) in CD1 mouse at 4.42 mg/kg administered via oral gavage by LC-MS/MS method. It counts as ADME, organism-based. To be noted: in vivo. In outline: as §1
Series [13] can be described thus: Cmax in CD1 mouse at 4.42 mg/kg administered via oral gavage by LC-MS/MS method. More on the design: dose 4.42 mg/kg, route oral. It counts as ADME, organism-based. To be noted: in vivo. In outline: as §1
Series [14] in a line: Cmax in CD1 mouse at 8.3 mg/kg administered via oral gavage by LC-MS/MS method. It counts as ADME, organism-based. More on the design: dose 8.3 mg/kg, route oral. Particulars: in vivo. In outline:
as §1

Series [15] can be described thus: Oral bioavailability in CD1 mouse at 8.3 mg/kg administered via gavage by LC-MS/MS method. It counts as ADME, organism-based. Particulars: in vivo. In outline: as §2
Series [16] is described as follows: Tmax in CD1 mouse at 8.3 mg/kg administered via oral gavage by LC-MS/MS method. It counts as ADME, organism-based. To be noted: in vivo. In outline:
as §2

A short description of series [17]: AUC (infinity) in CD1 mouse at 8.3 mg/kg administered via oral gavage by LC-MS/MS method. Type of series: ADME, organism-based. More on the design: dose 8.3 mg/kg, route oral, time infinity. Particulars: in vivo. In outline: as §1
Series [18] can be described thus: Volume of distribution in CD1 mouse at […], iv as bolus dose by LC-MS/MS method. Type of series: ADME, organism-based. To be noted: in vivo.
A short description of series [19]: Half life in CD1 mouse at […], iv as bolus dose by LC-MS/MS method. Type of series: ADME, organism-based. Particulars: in vivo.
The nature of series [20]: AUC (0 to t) in CD1 mouse at 8.3 mg/kg administered via oral gavage by LC-MS/MS method. Type of series: ADME, organism-based. To be noted: in vivo. In outline:
as §1

Series [21] in a line: Clearance in CD1 mouse at […], iv as bolus dose by LC-MS/MS method. To be noted: in vivo. It counts as ADME, organism-based.

serum albumin, sequence (P02768 whole entry): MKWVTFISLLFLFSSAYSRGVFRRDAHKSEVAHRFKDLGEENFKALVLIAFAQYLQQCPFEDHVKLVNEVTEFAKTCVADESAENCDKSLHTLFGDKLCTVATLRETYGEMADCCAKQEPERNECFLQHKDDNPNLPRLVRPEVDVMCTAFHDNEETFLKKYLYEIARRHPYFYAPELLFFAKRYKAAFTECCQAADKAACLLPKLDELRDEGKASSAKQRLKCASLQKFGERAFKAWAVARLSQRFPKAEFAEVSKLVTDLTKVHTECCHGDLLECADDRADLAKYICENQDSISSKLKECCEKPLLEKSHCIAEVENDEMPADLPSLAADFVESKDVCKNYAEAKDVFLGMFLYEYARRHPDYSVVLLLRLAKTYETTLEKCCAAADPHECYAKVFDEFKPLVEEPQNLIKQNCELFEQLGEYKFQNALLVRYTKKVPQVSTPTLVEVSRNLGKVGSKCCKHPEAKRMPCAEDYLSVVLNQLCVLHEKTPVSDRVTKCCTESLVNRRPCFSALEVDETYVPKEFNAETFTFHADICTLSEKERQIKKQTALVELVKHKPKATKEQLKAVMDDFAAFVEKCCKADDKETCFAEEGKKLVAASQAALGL

With `Cc1[nH]c(C)c(-c2ccc(OCc3cc(C(F)(F)F)cc(C(F)(F)F)c3)nc2)c(=O)c1Cl`, inhibition with Plasmodium falciparum was half-maximal at 29 nM (IC50).

As to `Cc1[nH]c(C)c(-c2ccc(OCc3ccc(OC(F)(F)F)cc3)nc2)c(=O)c1Br`, in the series on Plasmodium falciparum, the IC50 (commonly the concentration that inhibits the measured activity by half) turned out to be 19 nM. Besides, on serum albumin, the fraction unbound is 0.03.

On to `Cc1[nH]c(CO)c(-c2ccc(Oc3ccc(OC(F)(F)F)cc3)cc2)c(=O)c1Cl`, for which the IC50 in the series on Plasmodium falciparum was 5 nM.

Consider `Cc1[nH]c(C)c(-c2ccc(Oc3ccc(OC(F)(F)F)cc3)nc2)c(=O)c1Cl`, for which, in the series with Plasmodium falciparum, the IC50 was determined as 33 nM.

For `Cc1[nH]c(C)c(-c2ccc(OCc3cc(C(F)(F)F)cc(C(F)(F)F)c3)nc2)c(=O)c1Br`, it took 33 nM to reach half-maximal inhibition in the series with Plasmodium falciparum (IC50).

On to `Cc1[nH]c(C)c(-c2ccc(-c3ccc(S(C)(=O)=O)cc3)nc2)c(=O)c1Br`, for which, in the series on Plasmodium falciparum, the IC50 was found to be 288 nM.

Consider `Cc1[nH]c(C)c(-c2ccc(-c3cccc(Cl)c3)nc2)c(=O)c1Cl`, for which, in the series with Plasmodium falciparum, inhibition was half-maximal at 116 nM (IC50).

`Cc1[nH]c(C)c(-c2ccc(OCc3cc(F)cc(F)c3)nc2)c(=O)c1Cl` gave an IC50 in the series on Plasmodium falciparum of 80 nM.

For the compound `Cc1[nH]c(C)c(-c2ccc(-c3ccc(OC(F)(F)F)cc3)nc2)c(=O)c1Br`, the AUC(0-inf) – broadly, the area under the concentration-time curve extrapolated to infinity – in [1] came to 118 µg·h/mL. For the same compound, the half-life – broadly, the time needed for the level to fall by half in the phase considered – in series [2] is 14.6 h. The area under the curve AUC(0-t) (as a rule, the area under the concentration-time curve up to a stated or last time point) in series [3] is 109 µg·h/mL. For the same compound, in the series with Plasmodium falciparum, the midpoint of inhibition, the IC50, lay at 20 nM. Moreover, the clearance (as a rule, a measure of how efficiently the substance is removed, as volume per time) in [4] was found to be 0.72 mL/min/kg. Further, the Vd (usually a proportionality between amount in the body and measured concentration, not a real space) in [5] amounted to 0.91 L/kg. In addition, the bioavailability (in general, the share of a dose that reaches the circulation, judged against a reference dose that is usually intravenous) in series [6] turned out to be 49.1%. Besides, in series [7], the time to peak (Tmax) (as a rule, the time at which the peak concentration occurs) worked out at 10 h. The fraction unbound at serum albumin was 0.04. Moreover, in [8], the Cmax (in general, the maximum level reached in the sampled fluid or tissue) came to 4100 ng/mL.

In the case of `Cc1[nH]c(C)c(-c2ccc(CCc3ccc(C(F)(F)F)cc3)nc2)c(=O)c1Cl`, the IC50 in the series with Plasmodium falciparum is 5 nM.

Turning to `Cc1[nH]c(C)c(-c2ccc(OCc3ccc(C(F)(F)F)cc3)nc2)c(=O)c1Br`, the IC50 with Plasmodium falciparum is 2 nM.

The compound `Cc1[nH]c(C)c(-c2ccc(-c3cccc(CO)c3)nc2)c(=O)c1Br` gave an IC50 in the series with Plasmodium falciparum of 324 nM.

Regarding `Cc1[nH]c(C)c(-c2ccc(-c3ccccc3OC(F)(F)F)nc2)c(=O)c1Cl`, the IC50 with Plasmodium falciparum is 35 nM.

As to `Cc1[nH]c(C)c(-c2ccc(-c3ccc(C(F)(F)F)cc3)nc2)c(=O)c1Cl`, the time of peak concentration (Tmax) in [9] came out at 10 h. Besides, in the series on Plasmodium yoelii, the 50% effect level (ED50) was put at a dose of 0.25 mg/kg. The compound further gave a bioavailability in series [10] of 100%. For the same compound, the AUC(0-inf) in series [11] came to 106 µg·h/mL. This compound also returned an AUC(0-t) in series [12] of 101 µg·h/mL. Also, the IC50 in the series on Plasmodium falciparum worked out at 16 nM. In series [13], this compound returned a Cmax of 3310 ng/mL. Moreover, the fraction unbound on serum albumin was 0.05.

`Cc1[nH]c(C)c(-c2ccc(OCc3cccc(C(F)(F)F)c3)nc2)c(=O)c1Cl` had an IC50 with Plasmodium falciparum of 5 nM.

Take `Cc1[nH]c(C)c(-c2ccc(-c3ccc(F)cc3)nc2)c(=O)c1Cl`: in the series with Plasmodium falciparum, the half-inhibitory concentration (IC50) is 82 nM.

For the compound `Cc1[nH]c(C)c(-c2ccc(OCc3ccc(OC(F)(F)F)cc3)nc2)c(=O)c1Cl`, the ED50 (commonly the dose that gives a 50% effect, or the effect in half of the subjects) in the series on Plasmodium yoelii came to 16.3 mg/kg. Further, the peak level in series [14] (Cmax) was 300 ng/mL. The compound also had a bioavailability in series [15] of 11%. Also, the Tmax in series [16] was determined as 6 h. Further, in the series on Plasmodium falciparum, the IC50 came out at 14 nM. The same compound came in with an area under the curve AUC(0-inf) in series [17] of 5.6 µg·h/mL. The Vd in series [18] turned out to be 1.26 L/kg. For the same compound, on serum albumin, the fraction unbound was 0.03. In series [19], this compound had a half-life of 5.32 h. Moreover, the AUC(0-t) in [20] came out at 5.6 µg·h/mL. In series [21], this compound returned a clearance of 2.74 mL/min/kg.

For the compound `Cc1[nH]c(C)c(-c2ccc(-c3ccccc3F)nc2)c(=O)c1Cl`, it took 49 nM to reach half-maximal inhibition in the series with Plasmodium falciparum (IC50).

`Cc1[nH]c(C)c(-c2ccc(-c3ccccc3Cl)nc2)c(=O)c1Cl` showed an IC50 in the series with Plasmodium falciparum of 26 nM.

As to `Cc1[nH]c(C)c(-c2ccc(C#Cc3ccc(F)cc3F)nc2)c(=O)c1Cl`, inhibition in the series on Plasmodium falciparum was half-maximal at 472 nM (IC50).

The values above are taken from ChEMBL document CHEMBL4043297, “Synthesis and Structure-Activity Relationships of the Novel Antimalarials 5-Pyridinyl-4(1 H)-Pyridones” (J Med Chem, 2018).
